These results are taken from PubChem BioAssay AID651846 (The Scripps Research Institute Molecular Screening Center, 2012).

The source made the active and inactive calls.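 Rule for the calls: active = IC50 at or below 10 µM; inactive = IC50 above 10 µM.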 Some results are limits rather than exact numbers.

For orientation: IC50 means the concentration at which inhibition is half-maximal.

This test concerns CHO-S GAL4-VP16 UAS luciferase reporter, luminescence. Description: repression of VP16-driven reporter luminescence – CHO-S cells, counter-screen for NR2E3 agonist project, late-stage follow-up (AID 651846). In short, it runs like this:
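Assay system: CHO-S cells transiently co-transfected with GAL4 DBD–VP16 fusion plus UAS pGL4.31 luciferase; Schedule: 24 h compound treatment, 37 °C; Measured by: One-Glo luminescence; Evaluation: percent inhibition of reporter luminescence scaled between controls; Compound: dose-response concentration series; Replication: triplicates.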
(In general: A counterscreen serves to expose hits that act by an unwanted route or on another target.)
For `O=C(CSc1nnnn1-c1ccc2c(c1)OCCO2)Nc1nc2c(s1)CCCC2`, the IC50 is > 39.8 µM (inactive).
As for `Cc1cnc(NC(=O)C2CC(=O)N(c3ccc4c(c3)OCCO4)C2)s1` (stereo unspecified), the figure is > 39.8 µM (inactive); as for `COc1cccc(N2CCN(c3nc(-c4ccccc4C)cc(=O)[nH]3)CC2)c1`, > 39.8 µM (inactive); as for `O=C(Nc1cccc(NC(=O)c2c(F)cccc2F)n1)c1c(F)cccc1F`, > 39.8 µM (inactive).
The figure for `Cc1ccc(-c2nc(NC(=O)CSc3nnnn3-c3ccccc3)ns2)cc1` is > 39.8 µM (inactive); for `COc1ccc(OC)c(NC(=O)CSc2nnnn2-c2ccc3c(c2)OCO3)c1` it is > 39.8 µM (inactive).
Take `Cc1ccc(NC(=O)CSc2nnnn2-c2ccc3c(c2)OCO3)cc1C`: the IC50 was > 39.8 µM (inactive).
The figure for `O=C(O)CC1(CC(=O)Nc2cc(C(F)(F)F)cc(C(F)(F)F)c2)CCCCC1` is 7.72 µM; for `Cc1cnc(NC(=O)Cc2ccc(Br)cc2)s1` it is > 39.8 µM (inactive).
As for `COc1ccc2c(CC(=O)Nc3ncc(C)s3)coc2c1`, the figure is > 39.8 µM (inactive); as for `Cc1ccc(CN2CC(C(=O)Nc3ncc(C)s3)CC2=O)cc1` (stereo unspecified), > 39.8 µM (inactive); as for `O=c1cc(N2CCN(c3cccc(Cl)c3)CC2)[nH]c(=O)n1C1CCCCC1`, > 39.8 µM (inactive).
As for `Cc1cccc(C(=O)N[C@H](C(=O)Nc2ncc(C)s2)C(C)C)c1`, the figure is > 39.8 µM (inactive); as for `Cc1ccnc(NC(=O)CSc2cc(=O)n(C)c3ccccc23)c1`, > 39.8 µM (inactive).
Regarding `Cc1onc(-c2ccccc2Cl)c1C(=O)Nc1nc2c(s1)CCCC2`, the IC50 was > 39.8 µM (inactive).
As for `Cc1cc(C)cc(NC(=O)CCc2nc3sc4c(c3c(=O)[nH]2)CCCC4)c1`, the figure is > 39.8 µM (inactive); as for `Cc1cnc(NC(=O)CCCc2nc3ccccc3s2)s1`, > 39.8 µM (inactive); as for `Cc1cccc(OCCCC(=O)Nc2nc3ccccc3[nH]2)c1`, > 39.8 µM (inactive).
Consider `O=c1c(Cl)c(N2CCN(c3ccc(F)cc3)CC2)cnn1C12CC3CC(CC(C3)C1)C2`, for which the IC50 is > 39.8 µM (inactive).
The figure for `COc1cccc(NC(=O)CSc2nc3ncc(Br)cc3[nH]2)c1` is > 39.8 µM (inactive); for `NC(=O)c1nn(-c2ccccc2)nc1NC(=O)CSc1nnnn1-c1ccc(Cl)cc1` it is > 39.8 µM (inactive); for `COc1ccc(NC2c3ccccc3C(=O)N2Cc2ccccc2Cl)cc1OC` (stereo unspecified) it is > 39.8 µM (inactive).
The figure for `COc1ccc(S(=O)(=O)N2CCCCC2)cc1NC(=S)Nc1cccc(Cl)c1C` is > 39.8 µM (inactive).
On to `COc1cc2nc(CN3CC=C(c4ccccc4)CC3)[nH]c(=O)c2cc1OC`, for which the IC50 was > 39.8 µM (inactive).
The figure for `O=C(CSc1nnnn1-c1ccc(O)cc1)Nc1ccc(N2CCOCC2)c(Cl)c1` is > 39.8 µM (inactive).
The figure for `COc1ccc(S(=O)(=O)N2CCCCC2)cc1NC(=S)Nc1ccccc1` is > 39.8 µM (inactive).
